MIC and inhibition data for four compounds are collected here from ChEMBL document CHEMBL1124461, “Aromatic dienoyl tetramic acids. Novel antibacterial agents with activity against anaerobes and staphylococci” (J Med Chem, 1989).

In brackets after ≈: the same amount, converted by molar mass.

The test system of experiment [1] is Staphylococcus aureus. The experiment is described as follows: Compound is evaluated for cross resistance with DNA gyrase subunit A or B against Staphylococcus aureus 730A. It is filed as functional. The method in brief: (§1)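 Aerobic MIC by 2-fold dilution on brain–heart infusion agar; values in µg/mL.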
For experiment [2], the system named is Staphylococcus aureus. The experiment is described as follows: Compound is evaluated for cross resistance with DNA gyrase subunit A or B against Staphylococcus aureus 337-113 (norfloxacin-resistant). In kind it is functional. The method in brief: as §1
Experiment [3] deals with Staphylococcus aureus. In words: Compound is evaluated for cross resistance with DNA gyrase subunit A or B against Staphylococcus aureus 45. It is filed as functional. The method in brief:
as §1

In experiment [4] the test system is Staphylococcus aureus. In words: Compound is evaluated for cross resistance with DNA gyrase subunit A or B against Staphylococcus aureus 45CR-1 (coumermycin resistant). In kind it is functional. The method in brief:
as §1

Experiment [5] deals with Bacteroides fragilis. In words: Minimum inhibitory concentration against Bacteroides fragilis ATCC 25285; 0.1-0.8. It is filed as functional. The gist of the method: (§2)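 Anaerobic MICs by 2-fold dilution in Wilkens-Chalgren broth, reported in micrograms/milliliter.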
In experiment [6] the test system is Bacteroides thetaiotaomicron. The experiment is described as follows: Minimum inhibitory concentration against Bacteroides thetaiotaomicron ATCC 29741; 0.2-0.8. It is filed as functional. The gist of the method: as §2
In experiment [7] the test system is Clostridioides difficile. The experiment is described as follows: Minimum inhibitory concentration against Clostridium difficile ATCC 9689; 1.6-3.1. It is filed as functional. The method in brief:
as §2

Experiment [8] has as its system Clostridium perfringens. The experiment is described as follows: Minimum inhibitory concentration against Clostridium perfringens ATCC 13124; 0.05-0.1. In kind it is functional. The gist of the method: (§3)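 Anaerobic MIC by 2-fold dilution in Wilkens-Chalgren broth; values in µg/mL.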
Experiment [9] addresses DNA-directed RNA polymerase subunit beta (Escherichia coli K-12) (UniProt P0A8V2). In words: Percent inhibition at a concentration of 100 ug/mL of RNA polymerase isolated from Escherichia coli K12 (Sigma).
For experiment [10], the system named is Bacteroides fragilis. In words: Compound is evaluated for cross resistance with DNA gyrase subunit A or B against Bacteroides fragilis TirR (tirandamycin resistant). It is filed as functional.
Experiment [11] concerns Bacteroides fragilis. The experiment is described as follows: Minimum inhibitory concentration against Bacteroides fragilis ATCC 25285. In kind it is functional. The method in brief:
as §2

Experiment [12] has as its system Bacteroides thetaiotaomicron. In words: Minimum inhibitory concentration against Bacteroides thetaiotaomicron ATCC 29741. It is filed as functional. The gist of the method:
as §2

For experiment [13], the system named is Clostridioides difficile. In words: Minimum inhibitory concentration against Clostridium difficile ATCC 9689. In kind it is functional. The method in brief:
as §2

Experiment [14] deals with Clostridium perfringens. In words: Minimum inhibitory concentration against Clostridium perfringens ATCC 13124. It is filed as functional. The gist of the method:
as §3

Experiment [15] concerns Escherichia coli. The experiment is described as follows: Minimum inhibitory concentration (MIC) against the cell line Escherichia coli H560. In kind it is functional. The method in brief: (§4)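 Aerobic MICs by 2-fold dilution on brain–heart infusion agar, reported in micrograms/milliliter.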
The test system of experiment [16] is Escherichia coli. The experiment is described as follows: Minimum inhibitory concentration (MIC) against the cell line Escherichia coli juhl. In kind it is functional. The method in brief:
as §4

The next experiment deals with Micrococcus luteus. In words: Minimum inhibitory concentration (MIC) against the cell line Micrococcus luteus ATCC 4698. In kind it is functional. The method in brief:
as §4

The next experiment concerns Pseudomonas aeruginosa. In words: Minimum inhibitory concentration (MIC) against the cell line Pseudomonas aeruginosa A5007. It is filed as functional. The gist of the method: as §4
A further experiment deals with Streptococcus equinus. The experiment is described as follows: Minimum inhibitory concentration (MIC) against the cell line Streptococcus bovis A5169. In kind it is functional. The gist of the method:
as §4

The test system of experiment [17] is Staphylococcus aureus. The experiment is described as follows: Minimum inhibitory concentration (MIC) against the cell line Staphylococcus aureus A5177. In kind it is functional. The method in brief:
as §4

For experiment [18], the system named is Staphylococcus aureus. In words: Minimum inhibitory concentration (MIC) against the cell line Staphylococcus aureus ATCC 6538P. In kind it is functional. The method in brief: as §4
Experiment [19] concerns Staphylococcus aureus. The experiment is described as follows: Minimum inhibitory concentration (MIC) against the cell line Staphylococcus aureus CMX 686B. In kind it is functional. The method in brief: as §4
Experiment [20] relates to Staphylococcus aureus. In words: Minimum inhibitory concentration (MIC) against the cell line Staphylococcus aureus 45. In kind it is functional. The gist of the method: as §4
Another experiment has as its system Streptococcus pyogenes. The experiment is described as follows: Minimum inhibitory concentration (MIC) against the cell line Streptococcus pyogenes EES61. In kind it is functional. The gist of the method:
as §4

Experiment [21] deals with Bacteroides fragilis. The experiment is described as follows: Compound is evaluated for cross resistance with DNA gyrase subunit A or B against Bacteroides fragilis ATCC 25285. It is filed as functional.
Experiment [22] deals with Staphylococcus epidermidis. The experiment is described as follows: Minimum inhibitory concentration (MIC) against the strain Staphylococcus epidermidis 3519.

The term inhibition denotes the share of the control response that was lost under treatment.

Chain of DNA-directed RNA polymerase subunit beta (Escherichia coli K-12) (P0A8V2 whole entry, looked up): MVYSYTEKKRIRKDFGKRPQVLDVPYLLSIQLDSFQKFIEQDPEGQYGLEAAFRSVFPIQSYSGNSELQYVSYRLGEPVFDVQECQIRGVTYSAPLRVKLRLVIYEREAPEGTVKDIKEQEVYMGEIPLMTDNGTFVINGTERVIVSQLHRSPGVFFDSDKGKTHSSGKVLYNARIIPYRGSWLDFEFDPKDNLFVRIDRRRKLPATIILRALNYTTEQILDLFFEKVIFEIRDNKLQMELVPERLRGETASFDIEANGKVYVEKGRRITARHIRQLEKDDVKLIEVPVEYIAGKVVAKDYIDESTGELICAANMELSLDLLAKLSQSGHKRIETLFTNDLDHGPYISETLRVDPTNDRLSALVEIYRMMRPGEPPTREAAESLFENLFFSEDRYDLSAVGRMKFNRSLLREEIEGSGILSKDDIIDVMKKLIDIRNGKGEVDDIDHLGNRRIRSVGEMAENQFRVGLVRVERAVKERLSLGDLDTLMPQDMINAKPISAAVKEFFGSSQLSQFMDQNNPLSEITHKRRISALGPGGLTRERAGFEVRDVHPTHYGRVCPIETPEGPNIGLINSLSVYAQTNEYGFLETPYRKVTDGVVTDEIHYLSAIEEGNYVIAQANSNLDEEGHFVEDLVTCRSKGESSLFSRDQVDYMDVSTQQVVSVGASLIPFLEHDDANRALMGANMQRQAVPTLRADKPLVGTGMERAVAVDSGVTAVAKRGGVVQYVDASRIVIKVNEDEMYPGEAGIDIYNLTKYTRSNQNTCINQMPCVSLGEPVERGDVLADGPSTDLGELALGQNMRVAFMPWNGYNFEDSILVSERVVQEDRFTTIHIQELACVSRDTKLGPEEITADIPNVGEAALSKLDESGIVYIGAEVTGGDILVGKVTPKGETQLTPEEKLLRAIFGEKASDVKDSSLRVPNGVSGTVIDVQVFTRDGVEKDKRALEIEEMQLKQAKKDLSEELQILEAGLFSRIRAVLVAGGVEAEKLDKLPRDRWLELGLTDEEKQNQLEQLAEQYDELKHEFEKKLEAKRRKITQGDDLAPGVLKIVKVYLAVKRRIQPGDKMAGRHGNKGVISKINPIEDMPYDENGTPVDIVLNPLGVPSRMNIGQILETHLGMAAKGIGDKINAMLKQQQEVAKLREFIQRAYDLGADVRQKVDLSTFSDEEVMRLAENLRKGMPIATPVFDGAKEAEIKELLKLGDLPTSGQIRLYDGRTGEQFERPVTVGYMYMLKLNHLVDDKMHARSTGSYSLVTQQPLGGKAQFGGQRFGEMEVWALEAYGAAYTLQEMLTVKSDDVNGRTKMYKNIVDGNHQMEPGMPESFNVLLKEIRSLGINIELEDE

As to `CN1CCN(c2cc3c(cc2F)c(=O)c(C(=O)O)cn3-c2ccc(F)cc2)CC1` [DIFLOXACIN], the MIC is 0.25 mg/L (≈ 0.626 µM) against Staphylococcus aureus [1], 4 mg/L (≈ 10 µM) against Staphylococcus aureus [2], 0.25 mg/L (≈ 0.626 µM) against Staphylococcus aureus [3] and 0.25 mg/L (≈ 0.626 µM) against Staphylococcus aureus [4].
Turning to `CC(/C=C/C(O)=C1\C(=O)CNC1=O)=C\[C@@H](C)C1OC2(C)OC(C(=O)[C@@H]3O[C@@]32C)C1C` (stereo not given in full), the MIC with Bacteroides fragilis [5] was 0.1 mg/L (≈ 0.24 µM); in experiment [6] it was 0.2 mg/L (≈ 0.479 µM); against Clostridioides difficile [7], 1.6 mg/L (≈ 3.83 µM); against Clostridium perfringens [8], at most 0.05 mg/L. In addition, in experiment [9], the inhibition is 50%.
On to `CC(/C=C/C(=O)C1=C(O)CN(C)C1=O)=C\c1ccc2ccccc2c1`, for which the MIC was 0.5 mg/L (≈ 1.5 µM) in the experiment with Bacteroides fragilis [10]; under 0.5 mg/L against Bacteroides fragilis [11]; 31 mg/L (≈ 93 µM) in [12]; under 0.5 mg/L against Clostridioides difficile [13]; 2 mg/L (≈ 6 µM) against Clostridium perfringens [14]; 200 mg/L (≈ 600 µM) against Escherichia coli [15]. Moreover, the MIC against Escherichia coli [16] was 200 mg/L (≈ 600 µM); against Micrococcus luteus, 1.56 mg/L (≈ 4.68 µM); against Pseudomonas aeruginosa, 100 mg/L (≈ 300 µM); with Staphylococcus aureus [1], 0.25 mg/L (≈ 0.75 µM); in the experiment on Staphylococcus aureus [2] it was 0.25 mg/L (≈ 0.75 µM); in the experiment on Staphylococcus aureus [3], 0.25 mg/L (≈ 0.75 µM). Moreover, the MIC was 0.25 mg/L (≈ 0.75 µM) with Staphylococcus aureus [4]; 200 mg/L (≈ 600 µM) against Streptococcus equinus; 1.56 mg/L (≈ 4.68 µM) in the experiment with Staphylococcus aureus [17]; 1.56 mg/L (≈ 4.68 µM) with Staphylococcus aureus [18]; 1.56 mg/L (≈ 4.68 µM) against Staphylococcus aureus [19]; 1.56 mg/L (≈ 4.68 µM) against Staphylococcus aureus [20]. Further, the results for the MIC (against Streptococcus pyogenes; with Bacteroides fragilis [21]; in experiment [22]) were 50 mg/L (≈ 150 µM), 0.5 mg/L (≈ 1.5 µM) and 1.56 mg/L (≈ 4.68 µM), respectively. Moreover, the inhibition in experiment [9] is 12.3%.
As for `CO[C@@H]1[C@@H](OC(=O)c2ccc(C)[nH]2)[C@@H](O)[C@@H](Oc2ccc3c(O)c(NC(=O)c4c[nH]c(C(=O)Nc5c(O)c6ccc(O[C@H]7OC(C)(C)[C@H](OC)[C@@H](OC(=O)c8ccc(C)[nH]8)[C@H]7O)c(C)c6oc5=O)c4C)c(=O)oc3c2C)OC1(C)C` [COUMERMYCIN], the MIC was 0.008 mg/L (≈ 0.00721 µM) against Staphylococcus aureus [1], 0.008 mg/L (≈ 0.00721 µM) against Staphylococcus aureus [2], 0.008 mg/L (≈ 0.00721 µM) against Staphylococcus aureus [3] and 4 mg/L (≈ 3.6 µM) against Staphylococcus aureus [4].
